From ChEMBL document CHEMBL1139359, “Novel chemotactic For-Met-Leu-Phe-OMe (fMLF-OMe) analogues based on met residue replacement by 4-amino-proline scaffold: synthesis and bioactivity” (2009)
The source made the active and inactive calls. The rule behind the calls is not given here.

Columns and labels:
Neutrophil [1] = experiment: Induction of chemotactic activity in human neutrophil at 0.1 nM; type: functional
Method in brief: (§1)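 Neutrophils from healthy donors were purified by dextran sedimentation, Ficoll-Paque centrifugation and hypotonic red-cell lysis, then held in KRPG pH 7.4. Peptide placed in lower well of a 48-well microchemotaxis chamber, diluted in KRPG with 1 mg/mL BSA, tested at 10^–13 to 10^–5 M. Migration into filter scored by leading-front method. C.I. = (test − buffer migration)/buffer migration. Mean of six experiments run in duplicate.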

Neutrophil [2] = experiment: Induction of superoxide anion radicals production in human neutrophil at 1 uM; type: functional
Method in brief: (§2)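 Donor neutrophils (dextran/Ficoll/hypotonic lysis, KRPG pH 7.4) pretreated with 5 µg/mL cytochalasin B for 5 min. Peptide then added at 10^–10–5·10^–5 M at 37 °C in microplate reader. Cytochrome c reduction read as absorbance difference 550 vs 468 nm (absorptivity 18.5 mmol^–1 cm^–1). Expressed as net nmol O2− per 10^6 cells per 5 min, mean of six experiments in duplicate.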

Neutrophil [3] = experiment: Induction of lysozyme release in human neutrophil at 1 uM; type: functional
Method in brief: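 Cells at 3×10^6/well, in triplicate wells, preincubated with 5 µg/mL cytochalasin B at 37 °C for 15 min, then peptide (final 10^–10–5·10^–5 M) for 15 min. Plates spun 400g for 5 min. Supernatant lysozyme measured nephelometrically as rate of Micrococcus lysodeikticus cell-wall lysis at 465 nm. Expressed as net % of total content released by 0.1% Triton X-100. Mean of five experiments in duplicate.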

Neutrophil [4] = experiment: Inhibition of fMLF-OMe-induced lysozyme release in human neutrophil assessed as lysis of Micrococcus lysodeikticus cell wall by nephelometry; type: functional, cell-based
Neutrophil [5] = experiment: Induction of superoxide anion radicals production in human neutrophil at 10 uM; type: functional; method in brief: as §2
Neutrophil [6] = experiment: Inhibition of fMLF-OMe-induced chemotactic index in human neutrophil at 100 uM; type: functional; set-up: Activity: scale not given: the % may be the effect or the level left; conditions: for inhibition at 100 µM: Homo sapiens, Neutrophil
Method in brief: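 Human neutrophils, chemotaxis toward 10 nM fMLF-OMe in microchemotaxis chamber, measured with increasing concentrations of test peptide. Inhibition scored on chemotactic index (test − buffer migration over buffer migration), with migration assessed by leading-front method.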

Neutrophil [7] = experiment: Induction of chemotactic activity in human neutrophil assessed as chemotactic index at 1 nM; type: functional; method in brief: as §1
Neutrophil [8] = experiment: Inhibition of fMLF-OMe-induced superoxide anion radicals production in human neutrophil; type: functional, cell-based

Compound | Activity (Neutrophil [1]) | Activity (Neutrophil [2]) | Activity (Neutrophil [3]) | Activity (Neutrophil [4]) | Activity (Neutrophil [5]; in the assay text read “1 uM” for “10 uM”) | Activity (Neutrophil [5]) | inhibition at 100 µM (Neutrophil [6]) | Activity (Neutrophil [7]) | Activity (Neutrophil [6]) | Activity (Neutrophil [8])
COC(=O)[C@H](Cc1ccccc1)NC(=O)[C@H](CC(C)C)NC(=O)[C@@H]1C[C@@H](NC=O)CN1C=O | 0.75 | 5 nmol | 15% | inactive | – | – | – | – | – | –
COC(=O)[C@H](Cc1ccccc1)NC(=O)[C@H](CC(C)C)NC(=O)[C@@H]1C[C@H](NC=O)CN1C=O | 0.7 | – | 24% | inactive | 4 nmol | – | – | – | – | –
COC(=O)[C@H](Cc1ccccc1)NC(=O)[C@H](CC(C)C)NC(=O)[C@@H]1C[C@@H](NC(=O)OC(C)(C)C)CN1C(=O)OC(C)(C)C | 0.45 | – | 18% | inactive | – | 2 nmol | 60% | – | – | –
COC(=O)[C@H](Cc1ccccc1)NC(=O)[C@H](CC(C)C)NC(=O)[C@@H]1C[C@H](NC(=O)OC(C)(C)C)CN1C(=O)OC(C)(C)C | – | – | 12% | inactive | – | 14.6 nmol | 60% | 0.4 | – | –
COC(=O)[C@H](Cc1ccccc1)NC(=O)[C@H](CC(C)C)NC(=O)[C@@H]1C[C@@H](NC=O)CN1C(=O)OC(C)(C)C | – | – | 13% | – | – | 1 nmol | – | 0.4 | 73% | inactive
COC(=O)[C@H](Cc1ccccc1)NC(=O)[C@H](CC(C)C)NC(=O)[C@@H]1C[C@H](NC=O)CN1C(=O)OC(C)(C)C | – | – | 12% | – | – | 2 nmol | – | 0.34 | – | inactive
COC(=O)[C@H](Cc1ccccc1)NC(=O)[C@H](CC(C)C)NC(=O)[C@H](CCSC)NC=O | – | 52 nmol | 60% | – | – | – | – | 1.1 | – | –
